Measured values reported in ChEMBL document CHEMBL4706770, “SD-91 as A Potent and Selective STAT3 Degrader Capable of Achieving Complete and Long-Lasting Tumor Regression” (ACS Med Chem Lett, 2021).
pKd: −log10 of the molar value. Activity calls are given as the source filed them. No cut-off for these calls is given here.

Legend:
[1] = Toxicity in SCID mouse xenografted with human MOLM16 cells assessed as toxic effects at 25 to 50 mg/kg, iv for 65 days; format: organism-based; settings: in vivo, 1560 h, dose 25-50 mg/kg, time 65 day
Method in brief: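 SCID mice bearing MOLM-16 xenografts dosed intravenously at 25 or 50 mg/kg on a weekly schedule; vehicle 10% PEG400/90% PBS; body weight and tumor volume measured every 2 days; signs of toxicity monitored during and after treatment.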

[2] = molecular target: Signal transducer and activator of transcription 2 (Homo sapiens, UniProt P52630); experiment: Binding affinity to human recombinant STAT2 assessed as dissociation constant incubated for 15 mins by biolayer interferometry
Signal transducer and activator of transcription 2, sequence (P52630 whole entry, the tested form may be a part): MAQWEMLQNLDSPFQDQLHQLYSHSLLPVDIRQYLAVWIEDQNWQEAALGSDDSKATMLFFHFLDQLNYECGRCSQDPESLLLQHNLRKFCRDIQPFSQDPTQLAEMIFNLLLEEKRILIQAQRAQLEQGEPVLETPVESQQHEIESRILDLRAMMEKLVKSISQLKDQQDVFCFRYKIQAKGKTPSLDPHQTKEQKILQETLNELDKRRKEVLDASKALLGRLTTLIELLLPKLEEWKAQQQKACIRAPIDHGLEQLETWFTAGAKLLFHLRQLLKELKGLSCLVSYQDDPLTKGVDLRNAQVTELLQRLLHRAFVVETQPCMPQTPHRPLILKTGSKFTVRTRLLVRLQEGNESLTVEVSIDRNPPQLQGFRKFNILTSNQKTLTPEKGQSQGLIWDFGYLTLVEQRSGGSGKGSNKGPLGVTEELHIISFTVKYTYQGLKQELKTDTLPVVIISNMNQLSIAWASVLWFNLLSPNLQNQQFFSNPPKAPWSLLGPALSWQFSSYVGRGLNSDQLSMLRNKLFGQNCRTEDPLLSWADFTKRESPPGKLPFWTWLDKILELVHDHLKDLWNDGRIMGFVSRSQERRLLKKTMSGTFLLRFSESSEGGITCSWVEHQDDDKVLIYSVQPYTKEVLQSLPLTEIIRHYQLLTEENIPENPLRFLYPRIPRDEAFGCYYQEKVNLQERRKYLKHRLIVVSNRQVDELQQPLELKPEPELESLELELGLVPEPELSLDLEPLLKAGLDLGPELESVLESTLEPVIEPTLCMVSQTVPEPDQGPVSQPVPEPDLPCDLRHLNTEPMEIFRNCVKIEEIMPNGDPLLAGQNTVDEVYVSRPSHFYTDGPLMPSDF
Method in brief: (§1)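 Biolayer interferometry with recombinant human STAT1, STAT2, STAT3, STAT4, STAT5A, STAT5B or STAT6 proteins containing their SH2 domain. Compound run in 2× serial dilutions from 200 nM. Kd taken from steady-state fitting of equilibrium responses against concentration using a 1:1 binding model.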

Mus musculus = experiment: In vivo induction of STAT6 degradation in SCID mouse xenografted with human MOLM16 cells assessed as reduction in STAT6 in tumor tissue at 50 mg/kg, iv measured after 24 hrs by immunoblotting analysis; format: functional, organism-based
Method in brief: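 SCID mice bearing MOLM-16 tumors given a single iv dose of 50 mg/kg or dosing vehicle. Tumor lysates immunoblotted for STAT3, STAT1 and STAT6 at time points from 1 h to at least 24 h.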

[3] = Stability of the compound in complete cell culture medium measured upto 100 hrs by LC/MS/MS analysis; format: physicochemical
Method in brief: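 Compound incubated at 37 °C in the cell culture media used for cellular assays; percentages of parent and conversion products determined at time points up to 96 h.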

[4] = molecular target: T1, Signal transducer and activator of transcription 6 (Homo sapiens, UniProt P42226); experiment: Binding affinity to human recombinant STAT6 assessed as dissociation constant incubated for 15 mins by biolayer interferometry; method in brief: as §1
T1 sequence (P42226 whole entry): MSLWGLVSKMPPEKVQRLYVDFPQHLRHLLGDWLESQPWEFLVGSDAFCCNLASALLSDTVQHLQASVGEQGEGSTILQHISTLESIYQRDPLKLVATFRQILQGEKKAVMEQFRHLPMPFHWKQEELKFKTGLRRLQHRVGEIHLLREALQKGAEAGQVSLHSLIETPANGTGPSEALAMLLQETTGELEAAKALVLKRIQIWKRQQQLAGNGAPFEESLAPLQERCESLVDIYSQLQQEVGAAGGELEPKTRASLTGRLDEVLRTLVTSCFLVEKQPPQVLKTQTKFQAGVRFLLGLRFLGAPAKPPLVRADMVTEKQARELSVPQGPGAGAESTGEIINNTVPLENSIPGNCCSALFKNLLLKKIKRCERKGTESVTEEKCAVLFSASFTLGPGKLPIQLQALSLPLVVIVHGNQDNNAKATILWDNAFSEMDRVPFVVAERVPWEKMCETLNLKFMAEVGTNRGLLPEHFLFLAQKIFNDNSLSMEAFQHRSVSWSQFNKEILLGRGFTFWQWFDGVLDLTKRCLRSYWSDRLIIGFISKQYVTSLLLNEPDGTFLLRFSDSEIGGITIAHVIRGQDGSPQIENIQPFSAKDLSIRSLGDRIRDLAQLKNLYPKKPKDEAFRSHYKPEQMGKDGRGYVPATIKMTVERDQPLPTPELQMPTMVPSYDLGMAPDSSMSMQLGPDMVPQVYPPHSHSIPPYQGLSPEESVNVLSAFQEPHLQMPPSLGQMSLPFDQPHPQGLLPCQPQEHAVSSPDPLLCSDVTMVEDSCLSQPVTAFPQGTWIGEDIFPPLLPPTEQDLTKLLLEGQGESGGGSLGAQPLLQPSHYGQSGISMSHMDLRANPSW

[5] = molecular target: Signal transducer and activator of transcription 3 (Homo sapiens, UniProt P40763); experiment: Induction of STAT3 degradation in human SUP-M2 cells incubated for 4 hrs by western blot analysis; format: cell-based
Signal transducer and activator of transcription 3, sequence (P40763 whole entry): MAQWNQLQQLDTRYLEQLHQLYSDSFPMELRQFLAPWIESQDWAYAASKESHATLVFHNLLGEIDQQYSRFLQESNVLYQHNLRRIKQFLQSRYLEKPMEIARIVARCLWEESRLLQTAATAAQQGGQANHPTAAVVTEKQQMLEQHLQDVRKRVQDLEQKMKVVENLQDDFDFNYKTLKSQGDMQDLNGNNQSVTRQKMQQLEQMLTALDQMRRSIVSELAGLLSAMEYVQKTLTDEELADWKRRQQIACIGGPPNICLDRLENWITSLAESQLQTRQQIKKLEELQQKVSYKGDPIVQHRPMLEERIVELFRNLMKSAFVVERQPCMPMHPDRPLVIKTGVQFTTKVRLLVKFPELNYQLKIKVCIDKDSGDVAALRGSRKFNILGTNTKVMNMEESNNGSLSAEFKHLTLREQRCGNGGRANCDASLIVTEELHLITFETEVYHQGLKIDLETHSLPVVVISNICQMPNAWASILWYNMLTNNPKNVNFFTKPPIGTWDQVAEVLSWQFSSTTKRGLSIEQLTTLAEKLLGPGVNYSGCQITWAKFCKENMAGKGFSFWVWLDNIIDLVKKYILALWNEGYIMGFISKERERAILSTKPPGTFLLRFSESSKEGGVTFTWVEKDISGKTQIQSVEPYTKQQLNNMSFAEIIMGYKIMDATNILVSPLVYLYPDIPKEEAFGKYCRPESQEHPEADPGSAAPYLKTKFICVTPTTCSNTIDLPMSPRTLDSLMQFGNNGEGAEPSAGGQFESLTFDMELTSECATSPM
Method in brief: (§2)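 Cells treated 4 h with compounds across 25 nM to 100 μM; STAT proteins detected by Western blot with GAPDH as loading control; STAT3 DC50 estimated by densitometry of STAT3 relative to GAPDH. Applies to MOLM-16 for all STATs, and to SU-DHL-1 and SUP-M2 for STAT3.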

[6] = molecular target: Protein cereblon/Signal transducer and activator of transcription 4 (Homo sapiens) (UniProt Q96SW2+Q14765); experiment: Protac activity at CRBN/STAT4 in human MOLM16 cells assessed as STAT4 degradation at 0.25 to 100 uM incubated for 4 hrs by Western blot analysis; format: cell-based; settings: dose 0.25-100 µM; method in brief: as §2
Protein cereblon/Signal transducer and activator of transcription 4 (Homo sapiens), sequence (Q14765 whole entry, looked up): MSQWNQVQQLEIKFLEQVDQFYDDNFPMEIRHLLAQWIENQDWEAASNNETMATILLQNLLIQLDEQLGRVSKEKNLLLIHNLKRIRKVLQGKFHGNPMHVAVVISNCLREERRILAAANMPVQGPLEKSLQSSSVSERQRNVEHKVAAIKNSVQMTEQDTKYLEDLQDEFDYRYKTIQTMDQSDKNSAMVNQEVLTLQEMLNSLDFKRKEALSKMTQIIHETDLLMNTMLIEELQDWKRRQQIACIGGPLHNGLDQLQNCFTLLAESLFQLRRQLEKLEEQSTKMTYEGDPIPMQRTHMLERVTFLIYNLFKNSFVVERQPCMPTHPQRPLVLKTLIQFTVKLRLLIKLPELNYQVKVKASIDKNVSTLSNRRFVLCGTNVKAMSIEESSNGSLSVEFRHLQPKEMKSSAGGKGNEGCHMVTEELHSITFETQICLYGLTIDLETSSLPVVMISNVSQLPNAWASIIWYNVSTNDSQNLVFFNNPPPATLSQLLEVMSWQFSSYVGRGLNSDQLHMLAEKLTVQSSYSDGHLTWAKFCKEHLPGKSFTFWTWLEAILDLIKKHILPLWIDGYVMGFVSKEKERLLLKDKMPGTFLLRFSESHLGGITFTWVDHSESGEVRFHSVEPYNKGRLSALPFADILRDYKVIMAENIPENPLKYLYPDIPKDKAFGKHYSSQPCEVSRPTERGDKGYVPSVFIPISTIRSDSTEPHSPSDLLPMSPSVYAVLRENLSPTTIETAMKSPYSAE
Protein cereblon/Signal transducer and activator of transcription 4 (Homo sapiens), sequence (Q96SW2 whole entry, looked up): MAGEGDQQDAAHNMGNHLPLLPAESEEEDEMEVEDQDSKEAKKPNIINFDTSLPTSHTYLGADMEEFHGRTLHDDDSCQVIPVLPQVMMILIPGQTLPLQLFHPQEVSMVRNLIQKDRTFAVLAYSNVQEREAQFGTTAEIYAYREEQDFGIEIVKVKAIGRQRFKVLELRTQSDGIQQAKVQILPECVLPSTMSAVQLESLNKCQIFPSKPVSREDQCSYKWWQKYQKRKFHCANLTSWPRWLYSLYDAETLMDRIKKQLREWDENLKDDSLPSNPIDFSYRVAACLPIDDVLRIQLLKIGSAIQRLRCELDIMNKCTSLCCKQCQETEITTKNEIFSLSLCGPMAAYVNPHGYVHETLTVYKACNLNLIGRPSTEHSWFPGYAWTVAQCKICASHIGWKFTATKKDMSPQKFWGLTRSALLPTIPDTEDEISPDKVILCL

[7] = molecular target: T2, Protein cereblon/Signal transducer and activator of transcription 5A (Homo sapiens) (UniProt P42229+Q96SW2); experiment: Protac activity at CRBN/STAT5 in human SUP-M2 cells assessed as STAT5 degradation at 0.25 to 100 uM incubated for 4 hrs by Western blot analysis; format: cell-based; settings: SUPM2, dose 0.25-100 µM
T2 sequence (P42229 whole entry, looked up): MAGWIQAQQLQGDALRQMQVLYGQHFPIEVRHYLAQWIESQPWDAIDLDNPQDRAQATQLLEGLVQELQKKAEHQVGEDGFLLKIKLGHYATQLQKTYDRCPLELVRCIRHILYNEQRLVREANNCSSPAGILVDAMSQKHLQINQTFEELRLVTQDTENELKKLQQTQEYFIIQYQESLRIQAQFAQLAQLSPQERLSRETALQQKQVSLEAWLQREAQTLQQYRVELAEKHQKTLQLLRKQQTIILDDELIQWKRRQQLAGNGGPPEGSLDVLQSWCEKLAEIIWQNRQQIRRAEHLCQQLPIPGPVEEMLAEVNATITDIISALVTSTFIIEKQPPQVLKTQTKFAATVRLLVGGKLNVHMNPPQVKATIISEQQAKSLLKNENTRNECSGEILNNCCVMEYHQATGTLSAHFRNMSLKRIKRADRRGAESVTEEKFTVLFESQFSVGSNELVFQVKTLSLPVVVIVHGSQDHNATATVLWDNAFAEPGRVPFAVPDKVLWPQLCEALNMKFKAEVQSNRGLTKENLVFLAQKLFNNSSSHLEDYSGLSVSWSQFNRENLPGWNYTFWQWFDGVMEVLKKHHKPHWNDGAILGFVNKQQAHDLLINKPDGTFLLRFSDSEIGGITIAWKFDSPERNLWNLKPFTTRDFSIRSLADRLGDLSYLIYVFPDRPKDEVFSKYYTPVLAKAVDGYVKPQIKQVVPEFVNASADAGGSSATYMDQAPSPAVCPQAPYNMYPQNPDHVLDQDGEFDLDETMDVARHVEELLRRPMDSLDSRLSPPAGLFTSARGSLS
T2 sequence (Q96SW2 whole entry, looked up): as the sequence (Q96SW2 whole entry, looked up) above

[8] = molecular target: T2, Protein cereblon/Signal transducer and activator of transcription 5A (Homo sapiens); experiment: Protac activity at CRBN/STAT5 in human MOLM16 cells assessed as STAT5 degradation at 0.25 to 100 uM incubated for 4 hrs by Western blot analysis; format: cell-based; settings: dose 0.25-100 µM; method in brief: as §2
[9] = Drug metabolism in complete cell culture medium assessed as (2-(((5S,8S,10aR)-8-(((S)-5-amino-1-(benzhydrylamino)-1,5-dioxopentan-2-yl)carbamoyl)-3-(8-(2-(2,6-dioxopiperidin-3-yl)-1-oxoisoindolin-4-yl)oct-7-ynoyl)-6-oxodecahydropyrrolo[1,2-a][1,5]diazocin-5-yl)carbamoyl)-1H-indole-5-carbonyl)phosphonic acid after 2 hrs
Method in brief: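 Parent compound incubated in the cell culture medium used for the cellular assays, with or without cells, at 37 °C. Percentages of the hydrolysis product and the glutarimide ring-opened product measured at time points up to 96 h.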

[10] = molecular target: Protein cereblon/Signal transducer and activator of transcription 3 (Homo sapiens, UniProt P40763+Q96SW2); experiment: Protac activity at CRBN/STAT3 in human SU-DHL-1 cells assessed as degradation of STAT3 incubated for 4 hrs by western blot analysis; format: cell-based; method in brief: as §2
Protein cereblon/Signal transducer and activator of transcription 3, sequence (P40763 whole entry): as the sequence (P40763 whole entry) above
Protein cereblon/Signal transducer and activator of transcription 3, sequence (Q96SW2 whole entry): as the sequence (Q96SW2 whole entry, looked up) above

[11] = Drug uptake in SCID mouse xenografted with human MOLM16 cells assessed as (2-(((5S,8S,10aR)-8-(((S)-5-amino-1-(benzhydrylamino)-1,5-dioxopentan-2-yl)carbamoyl)-3-(8-(2-(2,6-dioxopiperidin-3-yl)-1-oxoisoindolin-4-yl)oct-7-yno yl)-6-oxodecahydropyrrolo[1,2-a][1,5]diazocin-5-yl)carbamoyl)-1H-indole-5-carbonyl)phosphonic acid level in plasma at 50 mg/kg, iv measured after 6 hrs by LC-MS/MS; format: ADME, organism-based; settings: in vivo
Method in brief: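 SCID mice bearing MOLM-16 xenografts given a single iv dose of 50 mg/kg. Concentrations of parent and hydrolysis product measured in plasma (ng/mL) and tumor tissue (ng/g) at 1, 6 and 24 h.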

Row | SMILES | Activity [1] | pKd [2] | Activity (Mus musculus) | Stabilty [3] | pKd [4] | DC50 [5] [nM] | Activity [6] | Activity [7] | Activity [8] | Drug metabolism [9] [%] | DC50 [10] [nM] | Drug uptake [11] [ng/mL]
1 | NC(=O)CC[C@H](NC(=O)[C@@H]1CC[C@@H]2CCN(C(=O)CCCCCC#Cc3cccc4c3CN(C3CCC(=O)NC3=O)C4=O)C[C@H](NC(=O)c3cc4cc(C(=O)P(=O)(O)O)ccc4[nH]3)C(=O)N21)C(=O)NC(c1ccccc1)c1ccccc1 (some centres not stated) | Non-Toxic | < 8.00 | inactive | Stable | < 8.00 | 1200 |  |  |  |  |  | 
2 | NC(=O)CC[C@H](NC(=O)[C@@H]1CC[C@@H]2CCN(C(=O)CCCCCC#Cc3cccc4c3CN(C3CCC(=O)NC3=O)C4=O)C[C@H](NC(=O)c3cc4cc(C(F)(F)P(=O)(O)O)ccc4[nH]3)C(=O)N21)C(=O)NC(c1ccccc1)c1ccccc1 (some centres not stated) |  |  |  |  |  |  | inactive | inactive | inactive | 50 | 61 | 25560
